Assay results reported in ChEMBL document CHEMBL1154723, “Identification and characterisation of new inhibitors for the human hematopoietic prostaglandin D2 synthase” (Eur J Med Chem, 2010).
pIC50: −log10 of the molar value.

What was measured:
[1] = target: T1, Hematopoietic prostaglandin D synthase (Homo sapiens, UniProt O60760); assay: Inhibition of human H-PGDS expressed in Escherichia coli BL21 assessed as rate of glutathione-chloro-dinitro benzene conjugation
Summary of the method: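 Recombinant human H-PGDS from E. coli BL21 DE3 (pET17b, uninduced), GSH-affinity purified. Reaction: 0.1 M Tris HCl pH 8.0, 2 mM MgCl2, 1 mM CDNB, 2 mM GSH, 2.5 ng/ml enzyme, 10% (v/v) ethanol. Conjugate formation followed at A340 nm over 10 min, 25 C. Eight inhibitor concentrations bracketing IC50, background-corrected for solvent. Nonlinear regression, triplicates, mean ± SEM.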

[2] = target: T1, Hematopoietic prostaglandin D synthase; assay: Inhibition of human H-PGDS expressed in Escherichia coli BL21 assessed as rate of glutathione-chloro-dinitro benzene conjugation at 50 uM
Summary of the method: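 GSH–CDNB conjugation by E. coli BL21 DE3-expressed, GSH-affinity purified human H-PGDS (2.5 ng/ml). Buffer was 0.1 M Tris HCl pH 8.0 with 2 mM MgCl2, 1 mM CDNB, 2 mM GSH and 10% ethanol. Read at A340 nm over 10 min at 25 C. Percent inhibition at 50 uM inhibitor, mean ± SD of triplicates.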

T1 sequence (O60760 whole entry): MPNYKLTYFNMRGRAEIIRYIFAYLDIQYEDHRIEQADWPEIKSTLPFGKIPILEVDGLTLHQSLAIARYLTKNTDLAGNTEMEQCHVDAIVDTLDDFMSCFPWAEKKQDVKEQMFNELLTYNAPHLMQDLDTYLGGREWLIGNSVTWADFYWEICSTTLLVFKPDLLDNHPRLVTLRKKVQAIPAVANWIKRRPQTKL

Row | Compound | pIC50 [1] | inhibition [2]
1 | Cc1cc(CC(=O)O)n(C)c1C(=O)c1ccc(Cl)cc1 |  | 0%
2 | O=C1OC(c2ccc(O)c(S(=O)(=O)O)c2)(c2ccc(O)c(S(=O)(=O)O)c2)c2c(Br)c(Br)c(Br)c(Br)c21 [SULFOBROMOPHTHALEIN] | 4.57 | 66.9%
3 | COc1ccc2c(c1)c(CC(=O)O)c(C)n2C(=O)c1ccc(Cl)cc1 |  | 0%
4 | COc1ccc(C(=O)c2cccs2)cc1 | 3.98 | 41.8%
5 | COC(=O)Nc1nc2cc(C(=O)c3cccs3)ccc2[nH]1 |  | 42.6%
6 | O=C(O)COc1ccc(C(=O)c2cccs2)c(Cl)c1Cl |  | 0%
7 | O=C(O)CCCCCC[C@H]1C(=O)NC(=O)N1CCC(O)C1CCCCC1 (stereo not given in full) |  | 17%
8 | Nc1c(S(=O)(=O)O)cc(Nc2ccc(Nc3nc(Cl)nc(Nc4ccccc4S(=O)(=O)O)n3)c(S(=O)(=O)O)c2)c2c1C(=O)c1ccccc1C2=O [CIBACRON BLUE] | 6.70 | 100%
9 | C=C(CC)C(=O)c1ccc(OCC(=O)O)c(Cl)c1Cl [ETHACRYNIC ACID] | 3.91 | 25.3%

Now from value to molecule:

Row | pIC50 [1] | inhibition [2] | Compound
10 | 5.04 | 78.2% | O=C(c1ccccc1)c1cccs1
11 |  | 5.1% | O=C(O)c1ccc2ccccc2c1Br
12 | 5.74 | 100% | c1ccc(C(OC2CCN(CCCc3nnn[nH]3)CC2)c2ccccc2)cc1
13 |  | 0% | O=C(O)CCn1c2c(c3ccccc31)C[C@H](NS(=O)(=O)c1ccc(F)cc1)CC2
14 |  | 8.6% | O=C(Nc1ccccc1)Nc1cccc(C(=O)O)c1
15 |  | 0% | O=C(O)Cc1ccccc1Nc1c(Cl)cccc1Cl
16 |  | 0% | COC(=O)Nc1nc2cc([S+]([O-])c3ccccc3)ccc2[nH]1 (stereo not given)
17 | < 3.52 |  | COC(=O)Nc1nc2ccc([S+]([O-])c3ccccc3)cc2[nH]1 (stereo not given) [OXFENDAZOLE]
18 |  | 0% | CC1(C)Cc2c(-c3ccccc3)c(-c3ccc(Cl)cc3)c(CC(=O)O)n2C1
19 |  | 0% | O=C(O)c1cc(/N=N/c2ccc(S(=O)(=O)Nc3ccccn3)cc2)ccc1O
